Results of several laboratories.
Compare with care: the assays were run in different laboratories.
Target: Vascular endothelial growth factor receptor 1 (FLT1, Homo sapiens, UniProt P17948)

For `CO[C@@H]1[C@H](N(C)C(=O)c2ccccc2)C[C@H]2O[C@]1(C)n1c3ccccc3c3c4c(c5c6ccccc6n2c5c31)C(=O)NC4`, the inhibition was 57% (enzyme activity; inhibitor; 1 µM).
The activity vs control of `CC(C)S(=O)(=O)c1ccc2nccc(Nc3ccc4sc(C5CCCC5)nc4c3)c2c1` is reported as 107% (enzyme activity; inhibitor; 1 µM).
With `CN1CCN(C(=O)c2ccc(NC(=O)Nc3ccc(N(C)c4ccnc(Nc5ccc(CS(C)(=O)=O)cc5)n4)cc3)cc2)CC1` the remaining binding was 0.4% (binding; competition with immobilised ligand; 1 µM).
The inhibition of `C=CC(=O)N1CCC[C@@H](n2nc(-c3ccc(Oc4ccccc4)cc3)c3c(N)ncnc32)C1` is reported as 33% (enzyme activity; inhibitor; 1 µM).
For `C[C@H]1CC[C@H](n2c3cnccc3c3cnc(Nc4ccc5c(n4)CCN(C(=O)CO)C5)nc32)CC1`, the remaining binding was 93% (cell-free assay; competition with immobilised ligand; 1 µM).
The remaining binding of `C1=C/COCc2cc(ccc2OCCN2CCCC2)Nc2nccc(n2)-c2cccc(c2)COC/1` is reported as 64% (binding; 0.1 µM).
For `CCCCC(=O)Nc1ccc(-c2ccc3ncn(CCC)c(=O)c3c2)cn1`, the remaining binding was 98% (binding; competition with immobilised ligand; 0.5 µM).
`O=C1C=C(Nc2ccc(OCc3cn(Cc4ccc(Cl)c(Cl)c4)nn3)cc2)C(=O)c2ccccc21` gave an inhibition of -38% (enzyme activity; inhibitor; radiometric; 10 µM).
